Drawing on BindingDB's records for doi:10.1021/jm800174p (University of Minnesota, 2009), this text covers Ki for 6 compounds.

As a reminder, the Ki is a measure of affinity in units of concentration, obtained from inhibition or displacement. A lower Ki goes with tighter binding.

Sequence of Mu-type opioid receptor (P35372 whole entry): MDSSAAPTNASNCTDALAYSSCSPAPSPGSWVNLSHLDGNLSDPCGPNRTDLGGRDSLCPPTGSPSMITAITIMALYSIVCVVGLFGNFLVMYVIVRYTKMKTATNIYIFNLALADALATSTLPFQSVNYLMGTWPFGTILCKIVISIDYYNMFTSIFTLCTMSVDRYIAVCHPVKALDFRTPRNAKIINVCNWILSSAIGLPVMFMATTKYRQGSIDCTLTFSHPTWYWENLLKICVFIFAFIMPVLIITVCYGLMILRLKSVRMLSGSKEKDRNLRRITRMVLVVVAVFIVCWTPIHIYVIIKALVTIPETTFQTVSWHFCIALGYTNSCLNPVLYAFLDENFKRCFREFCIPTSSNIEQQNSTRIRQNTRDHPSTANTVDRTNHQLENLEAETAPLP

The first assay has as its target Mu-type opioid receptor (Homo sapiens, UniProt P35372). In words: Displacement of [3H]DAMGO from mu opioid receptor expressed in CHO cells. The method, boiled down:
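Membranes came from CHO cells stably expressing MOP receptor alone or with CCK2 receptor. They were incubated with [3H]DAMGO (0.4 nM) plus increasing unlabeled ligand for 2 h at room temperature in KRH, pH 7.4, with 0.2% BSA and soybean trypsin inhibitor. Nonspecific binding was set with 1 μM DAMGO. Samples were filtered on PEI-soaked GF/C and scintillation counted; Ki and Bmax (pmol/mg protein) came from LIGAND analysis. Mean±S.E.M., 3-5 experiments.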
In general terms: Displacement assays read how much labelled ligand stays bound in the presence of the test substance.
With `CNC(=O)COCC(=O)NCCCCNC(=O)COCC(=O)N[C@H]1CC[C@@]2(O)[C@H]3Cc4cc(O)cc5c4[C@@]2(CCN3C)[C@H]1O5` [2-({[(1S,5R,13R,14S,17S)-9,17-dihydroxy-4-methyl-12-oxa-4-azapentacyclo[9.6.1.0^{1,13}.0^{5,17}.0^{7,18}]octadeca-7(18),8,10-trien-14-yl]carbamoyl}methoxy)-N-(4-{2-[(methylcarbamoyl)methoxy]acetamido}butyl)acetamide], the Ki was 29.8 nM.

Biological target in another assay: not listed separately
In words: Displacement of [3H]DAMGO from CCK2R-MOPR coexpressed in CHO cells.
In the case of `CN1C(=O)[C@H](NC(=O)Nc2cccc(OCCNC(=O)COCC(=O)NCCCCCCNC(=O)COCC(=O)N[C@H]3CC[C@@]4(O)[C@H]5Cc6cc(O)cc7c6[C@@]4(CCN5C)[C@H]3O7)c2)N=C(c2ccccc2)c2ccccc21` [1-{1-Diglycoldiamide-6-[m-(R(+)-1)ureaphenoxy]ethane}-2-(N-oxymorphyldiglycoldiamide)hexane], the Ki was 16.3 nM.

Compound `CN1C(=O)[C@H](NC(=O)Nc2cccc(OCCNC(=O)COCC(=O)NCCNC(=O)COCC(=O)N[C@H]3CC[C@@]4(O)[C@H]5Cc6cc(O)cc7c6[C@@]4(CCN5C)[C@H]3O7)c2)N=C(c2ccccc2)c2ccccc21` [1-{1-Diglycoldiamide-2-[m-(R(+)-1)ureaphenoxy]ethane}-2-(N-oxymorphyldiglycoldiamide)ethane] returned a Ki of 7.3 nM.

In the case of `C[C@@H](NC(=O)[C@@H](N)Cc1ccc(O)cc1)C(=O)NCC(=O)N(C)[C@@H](Cc1ccccc1)C(=O)NCCO` [[tyrosyl-3,5-3H(N)]-D-Ala2-Mephe4-glyol5-enkephalin], the Ki is 11 nM.

The compound `CN1C(=O)[C@H](NC(=O)Nc2cccc(OCCNC(=O)COCC(=O)N[C@H]3CC[C@@]4(O)[C@H]5Cc6cc(O)cc7c6[C@@]4(CCN5C)[C@H]3O7)c2)N=C(c2ccccc2)c2ccccc21` [N-{m-[R(+)-1]Ureaphenoxy}ethyl-N'-oxymorphyldiglycoldiamide] registered a Ki of 14.2 nM.

`CN1C(=O)[C@H](NC(=O)Nc2cccc(OCCNC(=O)COCC(=O)NNC(=O)COCC(=O)N[C@H]3CC[C@@]4(O)[C@H]5Cc6cc(O)cc7c6[C@@]4(CCN5C)[C@H]3O7)c2)N=C(c2ccccc2)c2ccccc21` [N-{m-[R(+)-1]Ureaphenoxy}ethyldiglycolamidehydrazide-N'-oxymorphyldiglycolamidedihydrazide] registered a Ki of 3.9 nM.
